Data as given in ChEMBL document CHEMBL1152928, “Ingol and ingenol diterpenes from the aerial parts of Euphorbia royleana and their antiangiogenic activities” (J Nat Prod, 2009).

What was measured:
[1] = Antiangiogenic activity in zebrafish embryo assessed as inhibition of intersegmental vessel growth at 10 ug/mL after 24 hours by alkaline phosphatase staining relative to control; type: functional, Danio rerio
In short: (§1)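 Embryos at 24 hpf randomly distributed into wells and exposed 24 h. Intersegmental vessels visualized by GFP labeling plus endogenous alkaline phosphatase staining. Activity derived from inhibition ratio of angiogenesis versus 0.1% DMSO vehicle control. PTK787 positive control.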

[2] = Antiangiogenic activity in zebrafish embryo assessed as inhibition of intersegmental vessel growth at 1 ug/mL after 24 hours by alkaline phosphatase staining relative to control; type: functional, Danio rerio; in short: as §1
[3] = Antiangiogenic activity in zebrafish embryo assessed as inhibition of intersegmental vessel growth at 3 ug/mL after 24 hours by alkaline phosphatase staining relative to control; type: functional, Danio rerio; in short: as §1
[4] = Antiangiogenic activity in zebrafish embryo assessed as inhibition of intersegmental vessels growth after 24 hours by alkaline phosphatase staining; type: functional, tissue-based, Danio rerio; in short: as §1
[5] = Antiangiogenic activity in zebrafish embryo assessed as inhibition of intersegmental vessel growth at 5 ug/mL after 24 hours by alkaline phosphatase staining relative to PTK787; type: functional, Danio rerio
[6] = Antiangiogenic activity in zebrafish embryo assessed as inhibition of intersegmental vessel growth at 0.1 ug/mL after 24 hours by alkaline phosphatase staining relative to control; type: functional, Danio rerio; in short: as §1

IC50 [4]	SMILES	inhibition (INH) [1]	inhibition (INH) [2]	inhibition (INH) [3]	inhibition (INH) [5]	inhibition (INH) [6]
> 5 µg/mL	CC(=O)O[C@H]1[C@@H]2[C@H]([C@H](OC(=O)c3ccccc3)[C@H](O)/C(C)=C/[C@@]34O[C@@]3(C[C@@H](C)[C@@H]4OC(=O)c3ccccc3)C(=O)[C@@H]1C)C2(C)C	3.6%	1.1%	1.8%		
> 5 µg/mL	C/C=C(\C)C(=O)O[C@@H]1/C(C)=C/[C@@]23O[C@@]2(C[C@H](C)[C@@H]3OC(=O)/C(C)=C/C)C(=O)[C@H](C)[C@@H](OC(C)=O)[C@@H]2[C@H]([C@@H]1OC(C)=O)C2(C)C	5%		5.8%	5.8%	
> 5 µg/mL	CC(=O)O[C@H]1[C@H]2[C@@H]([C@H](OC(C)=O)[C@@H](C)C(=O)[C@@]34C[C@H](C)[C@H](OC(=O)c5ccccc5)[C@]3(/C=C(\C)[C@H]1OC(=O)c1ccccc1)O4)C2(C)C	1.8%	1.8%	1.8%		
> 5 µg/mL	C/C=C(\C)C(=O)O[C@H]1[C@H]2[C@@H]([C@H](OC(C)=O)[C@@H](C)C(=O)[C@@]34C[C@H](C)[C@H](OC(=O)/C(C)=C/C)[C@]3(/C=C(\C)[C@H]1OC(=O)c1ccccc1)O4)C2(C)C	12.2%		4.7%	1.1%	
> 5 µg/mL	C/C=C(\C)C(=O)O[C@H]1[C@H]2[C@@H]([C@H](OC(C)=O)[C@@H](C)C(=O)[C@@]34C[C@@H](C)[C@H](OC(=O)c5ccccc5)[C@]3(/C=C(\C)[C@H]1O)O4)C2(C)C	0%	5.4%	1.1%		
> 5 µg/mL	C/C=C(\C)C(=O)O[C@H]1[C@H]2[C@@H]([C@H](OC(C)=O)[C@@H](C)C(=O)[C@@]34C[C@H](C)[C@H](OC(=O)/C(C)=C/C)[C@]3(/C=C(\C)[C@H]1O)O4)C2(C)C	4.7%	2.9%	3.6%		
> 5 µg/mL	CC(=O)O[C@H]1[C@@H]2[C@H]([C@H](OC(=O)c3ccccc3)[C@H](O)/C(C)=C/[C@@]34O[C@@]3(C[C@H](C)[C@@H]4OC(=O)c3ccccc3)C(=O)[C@@H]1C)C2(C)C	0%	0%	2.1%		
0.15 µg/mL	Clc1ccc(Nc2nnc(Cc3ccncc3)c3ccccc23)cc1.O=C(O)CCC(=O)O	100%	95.5%			34.6%
> 5 µg/mL	CC(=O)O[C@H]1[C@H]2[C@@H]([C@H](OC(C)=O)[C@@H](C)C(=O)[C@@]34C[C@H](C)[C@H](OC(C)=O)[C@]3(/C=C(\C)[C@H]1OC(=O)c1ccccc1)O4)C2(C)C					
> 5 µg/mL	C/C=C(\C)C(=O)O[C@H]1[C@H]2[C@@H]([C@H](OC(C)=O)[C@@H](C)C(=O)[C@@]34C[C@H](C)[C@H](OC(=O)c5ccccc5)[C@]3(/C=C(\C)[C@H]1O)O4)C2(C)C	3.2%		5.4%	0%	
> 5 µg/mL	C/C=C(\C)C(=O)O[C@H]1[C@@H](C)C[C@@]23O[C@@]12/C=C(\C)[C@@H](O)[C@@H](OC(=O)c1ccccc1)[C@H]1[C@@H]([C@H](OC(C)=O)[C@@H](C)C3=O)C1(C)C	4.7%	4.7%	3.6%		
